Test results taken from PMC5773287 (ACS nano, 2017).
Numbered stars: 1 amine (or outer) side, 2 acyl side, 3 side chain; on linkers, the order of the positions; unused ones are H or OH. Peptide text beside a SMILES is read from it. * marks the point of attachment. X1 = Nc1nc2[nH]cc(CCc3ccc(C(=O)*)cc3)c2c(=O)[nH]1; γGlu = O=C(O)[C@H](CCC(=O)[*:2])N[*:1]

Experiments:
[1] = test system: GL261 mouse glioma cell line; assay: Cytotoxicity assay against the mouse glioma cell line GL261
[2] = format: physicochemical; conditions: for hydrogel formation: 30 mM in 1× DPBS solution, overnight ageing, vial inversion; for self-assembled morphology (cryo-TEM): 1× DPBS, aged over 24 h at room temperature, PemFE 4 mM, C12FE 10 mM
Outline: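 Self-assembled nanostructures imaged by cryo-TEM after aging over 24 h at room temperature. For gelation, lyophilized test peptide powder was dissolved in 1× DPBS at a final 30 mM and sonicated 2 min to aid dissolution. Samples were aged overnight, and gel formation was recorded by photographing inverted vials.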

[3] = Cytotoxicity assay against the mouse glioma cell line GL261

Compound: Nc1nc2[nH]cc(CCc3ccc(C(=O)N[C@@H](CCC(=O)O)C(=O)O)cc3)c2c(=O)[nH]1 [Pem, Pemetrexed, reference compound]
- IC50 ([1]; Mus musculus, GL261, read-out: IC50 (cytotoxicity)): 130 nM

Compound: Nc1nc2[nH]cc(CCc3ccc(C(=O)N[C@@H](CCC(=O)N[C@@H](Cc4ccccc4)C(=O)N[C@@H](Cc4ccccc4)C(=O)N[C@@H](CCC(=O)O)C(=O)N[C@@H](CCC(=O)O)C(=O)O)C(=O)O)cc3)c2c(=O)[nH]1 [PemFE] ({X1-γGlu}-FFEE-OH)
- hydrogel formation [2]: formation of self-supporting hydrogels
- self-assembled morphology (cryo-TEM) [2]: filamentous nanostructures
- IC50 [3]: 2290 nM

Compound: FFEE [C12FE]
- hydrogel formation [2]: formation of self-supporting hydrogels
- self-assembled morphology (cryo-TEM) [2]: filamentous nanostructures
- cell toxicity ([1]; GL261 cells, concentrations up to 100 μM): did not show any significant cell toxicity
